22 compounds from ChEMBL document CHEMBL4219175, “Synthesis and biological evaluation of aminothiazoles against Histoplasma capsulatum and Cryptococcus neoformans” (Bioorg Med Chem, 2018) can be followed below.

In brackets after ≈: the same amount, converted by molar mass.

The test system of data set [1] is Histoplasma capsulatum. The data set can be described thus: Antifungal activity against Histoplasma capsulatum G217B ATCC 26032 at pH 7 measured over 5 days. Format: functional, organism-based. As to conditions: G217B ATCC 26032, 120 h. The essentials:
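Yeasts pre-grown in HMM (37 °C, 5% CO2) to exponential phase, counted by hemacytometer, diluted into RPMI buffered with 25 mM HEPES (pH 7.0) or 25 mM MOPS (pH 5.0) at 5 x 10^5 per well; two-fold dilutions 40 to 0.078 µM, 37 °C, agitated twice daily. A595 read over 5 days, normalized to DMSO controls; 4-day data fitted by 4-parameter regression for IC50; MIC = ≤10% growth.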

Data set [2] concerns Cryptococcus neoformans. Nature of the data set: Antifungal activity against wild type fluconazole-sensitive Cryptococcus neoformans serotype A H99 at pH 7 measured over 4 days. It counts as functional, organism-based. As to conditions: var grubii H99 , 96 h. The method in brief: (§1)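 YPD-grown exponential-phase yeasts, hemacytometer-counted, diluted into RPMI buffered to pH 7.0 with 25 mM HEPES (or pH 5.0 with […] for pH comparison) at 2 x 10^3 per well; two-fold series 40 to 0.078 µM, 37 °C, agitated twice daily. A595 followed over 4 days versus DMSO controls; day-3 turbidity fitted by 4-parameter regression for IC50; MIC = growth ≤10% of untreated.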

Data set [3] deals with P388D1. The data set can be described thus: Cytotoxicity against mouse P388D1 cells assessed as reduction in cell viability after 72 hrs by resazurin-based fluorescence assay. The conditions noted are these: P388D1, 72 h. The essentials:
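P388D1 cells in Ham's F-12 + 10% FBS + 2 mM L-glutamine seeded at 5 x 10^3 per well, adhered overnight, exposed to compounds 80 to 0.3 µM for 72 h. Viability read as resorufin fluorescence (530/590 nm) after 0.1 mM resazurin, pre-saturation time points, versus untreated cells; three biological replicates; IC50 by non-linear regression.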

Data set [4] in a line: Therapeutic index, ratio of IC50 for mouse P388D1 cells to IC50 for Histoplasma capsulatum G217B ATCC 26032. It counts as toxicity. The conditions noted are these: read-out: Ratio IC50. The essentials:
(§2)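 Ratio of P388D1 IC50 (72 h resazurin viability, 80 to 0.3 µM) to yeast IC50 from RPMI/HEPES pH 7.0 broth dilution with A595 turbidity and 4-parameter regression.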

Data set [5] is described as follows: Therapeutic index, ratio of IC50 for mouse P388D1 cells to IC50 for wild type Cryptococcus neoformans serotype A H99. Format: toxicity. The conditions noted are these: read-out: Ratio IC50. The method in brief:
as §2

In data set [6] the test system is Cryptococcus neoformans. Nature of the data set: Antifungal activity against wild-type fluconazole-sensitive Cryptococcus neoformans serotype D B3501 measured over 4 days. As to conditions: B3501, 96 h. It counts as functional, organism-based. The essentials:
as §1

In data set [7] the test system is Cryptococcus neoformans. The data set can be described thus: Antifungal activity against fluconazole-resistant Cryptococcus neoformans serotype A TES9 harboring erg11 mutant measured over 4 days. Format: functional, organism-based. The conditions noted are these: TES9, 96 h. The essentials:
as §1

The subject of data set [8] is Cryptococcus neoformans. Nature of the data set: Antifungal activity against fluconazole-resistant Cryptococcus neoformans serotype A MRL862 harboring erg11 mutant measured over 4 days. Format: functional, organism-based. The conditions noted are these: MRL862, 96 h. The essentials:
as §1

`O=C(Nc1ncc(Cc2ccccc2)s1)C1CCCCC1`: the IC50 in data set [1] is 1.06 µM; in data set [2], 1.36 µM; in data set [3], more than 40 µM. Besides, the MIC90 in data set [1] and in data set [2] was 2.5 µM (≈ 0.751 µg/mL) in each case. Further, the selectivity ratio in data set [4] is more than 38; in data set [5], more than 29.
Take `O=C(CCC1CCCCC1)Nc1ncc(Cc2ccccc2)s1`: the figures for the IC50 in data set [1], in data set [2] and in data set [3] were 0.8 µM, more than 20 µM and more than 40 µM, respectively. For the same compound, the MIC90 in data set [1] is 1.25 µM (≈ 0.411 µg/mL); in data set [2], more than 40 µM. The selectivity ratio in data set [4] is more than 50.
For the compound `O=C(CCC1CCCCC1)Nc1ncc(Cc2cccc3ccccc23)s1`, the IC50 was 0.6 µM in data set [1], more than 20 µM in data set [2] and 27.6 µM in data set [3]. The MIC90 is 1.25 µM (≈ 0.473 µg/mL) in data set [1] and more than 40 µM in data set [2]. Besides, in data set [4], the selectivity ratio turned out to be 46.
For the compound `O=C(CCC1CCCCC1)Nc1ncc(CC2CCCC2)s1`, the IC50 in data set [1] and in data set [2] was more than 20 µM throughout. Also, the MIC90 in data set [1] and in data set [2] was more than 40 µM each time.
Turning to `O=C(Nc1ncc(Cc2cccc3c2CCCC3)s1)C1CCCCC1`, the IC50 in data set [1] and in data set [2] was more than 20 µM in each case. Moreover, the MIC90 in data set [1] and in data set [2] was more than 40 µM throughout.
As for `O=C(CCC1CCCCC1)Nc1ncc(Cc2cccc3ccsc23)s1`, the IC50 in data set [1] is 0.92 µM; in data set [2], more than 20 µM; in data set [3], 18.9 µM. The results for the MIC90 in data set [1] and in data set [2] were 5 µM (≈ 1.92 µg/mL) and more than 40 µM, respectively. Also, the selectivity ratio in data set [4] amounted to 21.
Turning to `O=C(Nc1ncc(Cc2csc3ccccc23)s1)C1CCCCC1`, the IC50 in data set [1] and in data set [2] was more than 20 µM each time. For the same compound, the MIC90 in data set [1] and in data set [2] was more than 40 µM throughout.
As for `O=C(Nc1ncc(Cc2cccc3ccoc23)s1)C1CCCCC1`, the IC50 in data set [1] is 0.42 µM; in data set [2], 0.62 µM; in data set [3] it was more than 40 µM; in data set [6], 0.32 µM; in data set [7], 0.41 µM; in data set [8], 0.15 µM. For the same compound, the MIC90 in data set [1] was 1.25 µM (≈ 0.426 µg/mL); in data set [2], 2.5 µM (≈ 0.851 µg/mL); in data set [6] it was 0.63 µM (≈ 0.214 µg/mL); in data set [7] it was 0.63 µM (≈ 0.214 µg/mL); in data set [8] it was 0.63 µM (≈ 0.214 µg/mL). In addition, the selectivity ratio in data set [4] is more than 95; in data set [5] it was more than 65.
With `O=C(CCC1CCCCC1)Nc1ncc(Cc2cccc3c2CCCC3)s1`, the concentration for half-maximal inhibition (IC50) was 0.9 µM in data set [1], more than 20 µM in data set [2] and 24.3 µM in data set [3]. Moreover, the MIC90 was 2.5 µM (≈ 0.956 µg/mL) in data set [1] and more than 40 µM in data set [2]. Moreover, the selectivity ratio in data set [4] was determined as 27.
Take `O=C(Nc1ncc(Cc2cccc3nsnc23)s1)C1CCCCC1`: the results for the IC50 in data set [1], in data set [2] and in data set [3] were 1.54 µM, 1.52 µM and more than 40 µM, respectively. In addition, the MIC90 came out at 2.5 µM (≈ 0.896 µg/mL) in data set [1] and 5 µM (≈ 1.79 µg/mL) in data set [2]. The selectivity ratio in data set [4] and in data set [5] was more than 26 each time.
For the compound `O=C(CCC1CCCCC1)Nc1ncc(C(=O)c2cccc3ccccc23)s1`, the half-inhibitory concentration (IC50) in data set [1] was 0.64 µM; in data set [2] it was more than 20 µM; in data set [3], more than 40 µM. Also, the MIC90 in data set [1] was 1.25 µM (≈ 0.491 µg/mL); in data set [2] it was more than 40 µM. Further, in data set [4], the selectivity ratio was more than 63.
As for `O=C(CCC1CCCCC1)Nc1ncc(Cc2csc3ccccc23)s1`, the results for the IC50 in data set [1], in data set [2] and in data set [3] were 0.27 µM, more than 20 µM and 16.9 µM, respectively. Besides, the values for the MIC90 in data set [1] and in data set [2] were 0.63 µM (≈ 0.242 µg/mL) and more than 40 µM, respectively. Also, the selectivity ratio in data set [4] was found to be 63.
As for `O=C(CCC1CCCCC1)Nc1ncc(Cc2cccc3sccc23)s1`, the IC50 in data set [1] was 0.2 µM; in data set [2], more than 20 µM; in data set [3] it was more than 40 µM. Also, the values for the MIC90 in data set [1] and in data set [2] were 0.31 µM (≈ 0.119 µg/mL) and more than 40 µM, respectively. For the same compound, the selectivity ratio in data set [4] is more than 200.
Regarding `O=C(CCC1CCCCC1)Nc1ncc(Cc2cccc3nsnc23)s1`, in data set [1], the IC50 was more than 20 µM and the MIC90 is more than 40 µM. Besides, in data set [2], the IC50 is more than 20 µM and the MIC90 was more than 40 µM.
Consider `O=C(CCC1CCCCC1)Nc1ncc(Cc2cccc3c2CCC3)s1`, for which the IC50 in data set [1] is 0.38 µM; in data set [2] it was more than 20 µM; in data set [3], more than 40 µM. Also, the figures for the MIC90 in data set [1] and in data set [2] were 0.63 µM (≈ 0.232 µg/mL) and more than 40 µM, respectively. The selectivity ratio in data set [4] is more than 105.
Take `CCc1cnc(NC(=O)CCC2CCCCC2)s1`: the IC50 in data set [1] and in data set [2] was more than 20 µM throughout. Besides, the MIC90 in data set [1] and in data set [2] was more than 40 µM each time.
For `CCc1cnc(NC(=O)C2CCCCC2)s1`, in data set [1], the IC50 is more than 20 µM and the MIC90 is more than 40 µM. In data set [2], this compound returned an IC50 of more than 20 µM and an MIC90 of more than 40 µM.
Turning to `O=C(Nc1ncc(CC2CCCC2)s1)C1CCCCC1`, the IC50 is 0.76 µM in data set [1], more than 20 µM in data set [2] and more than 40 µM in data set [3]. In addition, the MIC90 in data set [1] is 1.25 µM (≈ 0.366 µg/mL); in data set [2] it was more than 40 µM. Moreover, the selectivity ratio in data set [4] is more than 53.
Take `O=C(CCC1CCCCC1)Nc1ncc(Cc2cccc3ccoc23)s1`: the half-maximal inhibitory concentration (IC50) in data set [1] was 0.4 µM; in data set [2] it was more than 20 µM; in data set [3], 17.8 µM. Also, the MIC90 in data set [1] was 0.63 µM (≈ 0.232 µg/mL); in data set [2], more than 40 µM. Besides, in data set [4], the selectivity ratio is 44.
With `O=C(Nc1ncc(Cc2cc3sccc3s2)s1)C1CCCCC1`, in data set [1], the IC50 was more than 20 µM and the MIC90 is more than 40 µM. Besides, in data set [2], the IC50 was more than 20 µM and the MIC90 was more than 40 µM.
Regarding `O=C(Nc1ncc(Cc2cccc3c2CCC3)s1)C1CCCCC1`, the IC50 is 0.25 µM in data set [1]; 0.41 µM in data set [2]; more than 40 µM in data set [3]; 0.42 µM in data set [6]; 0.45 µM in data set [7]; 0.37 µM in data set [8]. Besides, the MIC90 in data set [1] stood at 0.63 µM (≈ 0.215 µg/mL); in data set [2] it was 1.25 µM (≈ 0.426 µg/mL); in data set [6], 1.25 µM (≈ 0.426 µg/mL); in data set [7], 1.25 µM (≈ 0.426 µg/mL); in data set [8] it was 1.25 µM (≈ 0.426 µg/mL). The selectivity ratio in data set [4] was more than 160; in data set [5] it was more than 98.
Take `OC(Cn1cncn1)(Cn1cncn1)c1ccc(F)cc1F` [FLUCONAZOLE]: the IC50 in data set [2] was 0.95 µM; in data set [6], 0.13 µM; in data set [7], 27.4 µM; in data set [8], 14.6 µM. In addition, the MIC90 in data set [2] stood at 4.08 µM (≈ 1.25 µg/mL); in data set [6] it was 2.04 µM (≈ 0.625 µg/mL); in data set [7], 65.4 µM (≈ 20 µg/mL); in data set [8] it was 32.7 µM (≈ 10 µg/mL).
